Each block holds one molecule with its values, some of them ahead of it. Active and inactive are the calls of the source. No cut-off for these calls is given here.
Legend:
[1] = test system: Candida albicans; assay: Antimicrobial activity against Candida albicans assessed as inhibition of fungal adherence to BEC by measuring change in adhesion at 10 mg/ml treated with fungus for 90 mins followed by compound washout and cell line addition by crystal violet staining based microscopic analysis relative to control; format: functional; set-up: scale not given: the % may be the effect or the level left
Procedure, shortened: (§1)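 Stationary-phase C. albicans, grown overnight in YEPD at 30°C and 200 rpm, was washed and suspended in PBS at 1 x 10^8/mL. Yeast was preincubated 90 min with compound, washed twice, and mixed 50:1 with donor buccal cells (5 x 10^5/ml) at 30°C, 200 rpm, for 90 min. Samples were filtered through 30 µm pores, stained with crystal violet, and yeast counted on 200 BECs; n=3, mean ± SEM.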

[2] = test system: Candida albicans; assay: Growth inhibition of Candida albicans at 0.02 to 10 mg/ml; format: organism-based
[3] = test system: Candida albicans; assay: Antimicrobial activity against Candida albicans assessed as inhibition of fungal adherence to BEC at 0.1 mg/ml treated with fungus for 90 mins followed by compound washout and cell line addition by crystal violet staining based microscopic analysis; format: functional, organism-based; procedure, shortened: as §1
[4] = test system: Candida albicans; assay: Antimicrobial activity against Candida albicans assessed as inhibition of fungal adherence to BEC at 0.1 mg/ml incubated with fungal/BEC mixture for 90 mins by crystal violet staining based microscopic analysis relative to PBS treated control; format: functional; conditions: 1.5 h
[5] = test system: Candida albicans; assay: Antimicrobial activity against Candida albicans assessed as inhibition of fungal adherence to BEC at 0.1 mg/ml incubated with fungal/BEC mixture for 90 mins by crystal violet staining based microscopic analysis relative to untreated control; format: functional; conditions: 1.5 h
[6] = test system: Candida albicans; assay: Antimicrobial activity against Candida albicans assessed as inhibition of fungal adherence to BEC by measuring adhesion at 0.1 mg/ml after 90 mins by crystal violet staining based microscopic analysis relative to control; format: functional; conditions: 1.5 h
Procedure, shortened: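 Competition format: yeast (1 x 10^8/mL PBS) and exfoliated human buccal cells (50:1 ratio) were co-incubated with compound for 90 min at 30°C, 200 rpm. BECs were trapped on a 30 µm polycarbonate membrane, washed twice with PBS, heat-fixed and crystal violet-stained. Adherent yeast were counted microscopically on 200 random BECs; three independent occasions, mean ± SEM.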

[7] = Drug uptake in Candida albicans cell membrane by confocal microscopic analysis; format: ADME, cell-based
Procedure, shortened: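 For confocal imaging, C. albicans cells were co-incubated with the fluorescein-labelled galactoside, with untreated cells and FITC-treated cells as controls. Excitation was at 488 nm and emission was collected at 500–600 nm.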

Structure (SMILES): O=C(NCc1cn(CCO[C@@H]2O[C@H](CO)[C@H](O)[C@H](O)[C@H]2O)nn1)c1cc(C(=O)NCc2cn(CCO[C@@H]3O[C@H](CO)[C@H](O)[C@H](O)[C@H]3O)nn2)cc(C(=O)NCc2cn(CCO[C@@H]3O[C@H](CO)[C@H](O)[C@H](O)[C@H]3O)nn2)c1
Activity [1]: -42% | growth inhibition (GI) [2]: Non-Toxic

Structure (SMILES): CCC(=O)Nc1cc(C(=O)NCc2cn([C@@H]3O[C@H](CO)[C@H](O)[C@H](O)[C@H]3O)nn2)cc(C(=O)NCc2cn([C@@H]3O[C@H](CO)[C@@H](O)[C@H](O)[C@@H]3O)nn2)c1
Activity [1]: -24%

Structure (SMILES): CCC(=O)Nc1cc(C(=O)NCc2cn([C@H]3O[C@@H](C)[C@@H](O)[C@@H](O)[C@@H]3O)nn2)cc(C(=O)NCc2cn([C@H]3O[C@@H](C)[C@@H](O)[C@@H](O)[C@@H]3O)nn2)c1
Activity [1]: -8% | growth inhibition (GI) [2]: Non-Toxic

Structure (SMILES): CCC(=O)Nc1cc(C(=O)NCc2cn(CCO[C@@H]3O[C@H](CO)[C@H](O)[C@H](O)[C@H]3O)nn2)cc(C(=O)NCc2cn(CCO[C@@H]3O[C@H](CO)[C@H](O)[C@H](O)[C@H]3O)nn2)c1
Activity [1]: -35% | growth inhibition (GI) [2]: Non-Toxic

Structure (SMILES): CC[C@H](C)C[C@H](C)CCCCCCCCC(=O)N[C@H]1C[C@@H](O)[C@@H](NCCN)NC(=O)[C@@H]2[C@@H](O)CCN2C(=O)[C@H]([C@H](O)CCN)NC(=O)[C@H]([C@H](O)[C@@H](O)c2ccc(O)cc2)NC(=O)[C@@H]2C[C@@H](O)CN2C(=O)[C@H]([C@@H](C)O)NC1=O [CASPOFUNGIN]
growth inhibition (GI) [2]: Non-Toxic

Structure (SMILES): O=C(NCc1cn([C@@H]2O[C@H](CO)[C@H](O)[C@H](O)[C@H]2O)nn1)c1cc(C(=O)NCc2cn([C@@H]3O[C@H](CO)[C@H](O)[C@H](O)[C@H]3O)nn2)cc(C(=O)NCc2cn([C@@H]3O[C@H](CO)[C@H](O)[C@H](O)[C@H]3O)nn2)c1
Activity [1]: -45% | growth inhibition (GI) [2]: Non-Toxic

Structure (SMILES): CCC(=O)Nc1cc(C(=O)NCc2cn([C@@H]3O[C@H](CO)[C@H](O[C@@H]4O[C@H](CO)[C@H](O)[C@H](O)[C@H]4O)[C@H](O)[C@H]3O)nn2)cc(C(=O)NCc2cn([C@@H]3O[C@H](CO)[C@H](O[C@@H]4O[C@H](CO)[C@H](O)[C@H](O)[C@H]4O)[C@H](O)[C@H]3O)nn2)c1
Activity [1]: 6.5%

Structure (SMILES): CCC(=O)Nc1cc(C(=O)NCc2cn([C@H]3O[C@H](CO)[C@@H](O)[C@H](O)[C@H]3NC(C)=O)nn2)cc(C(=O)NCc2cn([C@H]3O[C@H](CO)[C@@H](O)[C@H](O)[C@H]3NC(C)=O)nn2)c1
Activity [1]: -45%

Structure (SMILES): CCC(=O)Nc1cc(C(=O)NCc2cn([C@@H]3O[C@H](CO)[C@H](O)[C@H](O)[C@H]3O)nn2)cc(C(=O)NCc2cn([C@@H]3O[C@H](CO)[C@H](O)[C@H](O)[C@H]3O)nn2)c1
inhibition [3]: Active | Activity [1]: -80% | inhibition at 100 µg/mL [4]: 31% | inhibition at 100 µg/mL [5]: 56% | inhibition at 100 µg/mL [6]: 65% | growth inhibition (GI) [2]: Non-Toxic

Structure (SMILES): CCC(=O)Nc1cccc(C(=O)NCc2cn([C@@H]3O[C@H](CO)[C@H](O)[C@H](O)[C@H]3O)nn2)c1
Activity [1]: -14.5%

Drug uptake [7]: Active
Structure (SMILES): O=C(NCc1cn([C@@H]2O[C@H](CO)[C@H](O)[C@H](O)[C@H]2O)nn1)c1cc(NC(=S)Nc2ccc3c(c2)C(=O)OC32c3ccc(O)cc3Oc3cc(O)ccc32)cc(C(=O)NCc2cn([C@@H]3O[C@H](CO)[C@H](O)[C@H](O)[C@H]3O)nn2)c1

Structure (SMILES): CCC(=O)Nc1cccc(C(=O)NCc2cn([C@H]3O[C@@H](C)[C@@H](O)[C@@H](O)[C@@H]3O)nn2)c1
Activity [1]: -2%

Structure (SMILES): CCC(=O)Nc1cc(C(=O)NCc2cn([C@H]3O[C@H](CO)[C@@H](O)[C@H](O)[C@@H]3O)nn2)cc(C(=O)NCc2cn([C@H]3O[C@H](CO)[C@@H](O)[C@H](O)[C@@H]3O)nn2)c1
Activity [1]: 3%

Structure (SMILES): CCC(=O)Nc1cccc(C(=O)NCc2cn(CCO[C@@H]3O[C@H](CO)[C@H](O)[C@H](O)[C@H]3O)nn2)c1
Activity [1]: -7.5%

Structure (SMILES): C[C@@H]1O[C@H](n2cc(CNC(=O)c3cc(C(=O)NCc4cn([C@H]5O[C@@H](C)[C@@H](O)[C@@H](O)[C@@H]5O)nn4)cc(C(=O)NCc4cn([C@H]5O[C@@H](C)[C@@H](O)[C@@H](O)[C@@H]5O)nn4)c3)nn2)[C@@H](O)[C@H](O)[C@@H]1O
Activity [1]: -30% | growth inhibition (GI) [2]: Non-Toxic

Structure (SMILES): CCC(=O)Nc1cc(C(=O)N[C@@H]2O[C@H](CO)[C@H](O)[C@H](O)[C@H]2O)cc(C(=O)N[C@@H]2O[C@H](CO)[C@H](O)[C@H](O)[C@H]2O)c1
Activity [1]: -26%

Source: ChEMBL document CHEMBL4382206, “Inhibition of adherence of the yeast Candida albicans to buccal epithelial cells by synthetic aromatic glycoconjugates” (Eur J Med Chem, 2018)
